{"source": "ChEMBL document CHEMBL1938303", "about": "“Novel biologically active nitro and amino substituted benzimidazo[1,2-a]quinolines” (Bioorg Med Chem, 2011)", "key": {"[1]": {"test_system": "MOLT-4", "experiment": "Antitumor activity against human MOLT4 cells assessed as growth inhibition after 72 hrs by MTT assay", "assay_type": "functional, cell-based", "summary_of_the_method": "(§1)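 MCF-7, SW 620, HCT 116 and H 460 were grown as monolayers in DMEM, and MOLT-4 in suspension in RPMI, all with 10% FBS, 2 mM L-glutamine and penicillin/streptomycin at 37 °C in 5% CO2. Cells were seeded at 1×10^4 to 3×10^4 cells/mL on day 0. Compounds were added in ten-fold dilutions (10^-8 to 10^-4 M) for 72 h, then read by MTT at 570 nm. IC50 came from linear regression of percentage growth. Quadruplicate, at least two experiments.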"}, "[2]": {"test_system": "HCT-116", "experiment": "Cell cycle arrest in human HCT116 cells assessed as accumulation at S phase at 5 uM after 48 hrs by flow cytometric analysis (reference value: 35 %)", "assay_type": "functional"}, "[3]": {"test_system": "HCT-116", "experiment": "Cell cycle arrest in human HCT116 cells assessed as accumulation at G0/G1 phase at 5 uM after 24 hrs by flow cytometric analysis (reference value: 40 %)", "assay_type": "functional"}, "[4]": {"test_system": "HCT-116", "experiment": "Cell cycle arrest in human HCT116 cells assessed as accumulation at S phase at 5 uM after 24 hrs by flow cytometric analysis (reference value: 39 %)", "assay_type": "functional"}, "[5]": {"test_system": "HCT-116", "experiment": "Cell cycle arrest in human HCT116 cells assessed as accumulation at G0/G1 phase at 5 uM after 48 hrs by flow cytometric analysis (reference value: 40 %)", "assay_type": "functional"}, "[6]": {"test_system": "HCT-116", "experiment": "Cell cycle arrest in human HCT116 cells assessed as accumulation at Sub G0/G1 phase at 5 uM after 24 hrs by flow cytometric analysis (reference value: 3 %)", "assay_type": "functional"}, "[7]": {"test_system": "HCT-116", "experiment": "Cell cycle arrest in human HCT116 cells assessed as accumulation at G2/M phase at 5 uM after 24 hrs by flow cytometric analysis (reference value: 21 %)", "assay_type": "functional"}, "[8]": {"test_system": "HCT-116", "experiment": "Antitumor activity against human HCT116 cells assessed as growth inhibition after 72 hrs by MTT assay", "assay_type": "functional, cell-based", "summary_of_the_method": "as §1"}, "[9]": {"test_system": "SW-620", "experiment": "Antitumor activity against human SW620 cells assessed as growth inhibition after 72 hrs by MTT assay", "assay_type": "functional, cell-based", "summary_of_the_method": "as §1"}, "[10]": {"experiment": "Aqueous solubility of the compound", "assay_type": "physicochemical", "conditions": "buffer"}, "[11]": {"test_system": "NCI-H460", "experiment": "Antitumor activity against human H460 cells assessed as growth inhibition after 72 hrs by MTT assay", "assay_type": "functional, cell-based", "summary_of_the_method": "as §1"}, "[12]": {"test_system": "HCT-116", "experiment": "Cell cycle arrest in human HCT116 cells assessed as accumulation at Sub G0/G1 phase at 5 uM after 48 hrs by flow cytometric analysis (reference value: 1 %)", "assay_type": "functional"}, "[13]": {"test_system": "HCT-116", "experiment": "Cell cycle arrest in human HCT116 cells assessed as accumulation at G2/M phase at 5 uM after 48 hrs by flow cytometric analysis (reference value: 25 %)", "assay_type": "functional"}, "[14]": {"test_system": "MCF7", "experiment": "Antitumor activity against human MCF7 cells assessed as growth inhibition after 72 hrs by MTT assay", "assay_type": "functional, cell-based", "conditions": "MCF7, 72 h", "summary_of_the_method": "as §1"}, "[15]": {"test_system": "Nucleic Acid", "experiment": "Binding affinity to calf thymus DNA assessed as intercalation measuring viscosity index at compound to DNA molar ratio of 0.2 at pH 7 by viscometry method", "assay_type": "nucleic-acid assay", "conditions": "Bos taurus"}, "[16]": {"test_system": "Nucleic Acid", "experiment": "Binding affinity to calf thymus DNA assessed as binding constant at pH 7 by fluorescence quenching assay", "assay_type": "nucleic-acid assay", "conditions": "Bos taurus", "summary_of_the_method": "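Calf thymus DNA in sodium cacodylate buffer (I = 0.05 mol dm⁻³, pH 7.0) was sonicated and filtered, with concentration taken as phosphate. Portions of DNA were added to the buffered compound, keeping absorbance below 0.05 at the excitation wavelength and DMSO below 1%. Emission was recorded from 350 to 600 nm. Ks came from non-linear Scatchard fitting, recalculated at fixed n = 0.2.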"}, "[17]": {"test_system": "NCI-H460", "experiment": "Drug uptake in human H460 cells assessed as colocalization with endoplasmic reticulum at 100 uM after 2 hrs by fluorescence microscopy", "assay_type": "ADME, cell-based", "conditions": "nci-h460, 2 h"}, "[18]": {"experiment": "Drug uptake in human H460 cell cytoplasm at 100 uM after 2 hrs by fluorescence microscopy", "assay_type": "ADME, cell-based", "conditions": "h460, 2 h", "summary_of_the_method": "(§2)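 H 460 cells were grown on cover slips (100,000 cells/well) in DMEM at 37 °C for 24 h. They were then exposed to 100 µM compound for 120 min, rinsed twice with PBS, and examined immediately for intrinsic compound fluorescence under a fluorescence microscope.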"}, "[19]": {"experiment": "Drug uptake in human H460 cell cytoplasm at 100 uM after 24 hrs by fluorescence microscopy", "assay_type": "ADME, cell-based", "conditions": "h460, 24 h"}, "[20]": {"experiment": "Drug uptake in human H460 cell nucleus at 100 uM after 2 hrs by fluorescence microscopy", "assay_type": "ADME, cell-based", "conditions": "h460, 2 h", "summary_of_the_method": "as §2"}, "[21]": {"test_system": "Nucleic Acid", "experiment": "Binding affinity to calf thymus DNA assessed as change in melting temperature at compound to DNA molar ratio of 0.1 at pH 7 by thermal denaturation assay", "assay_type": "nucleic-acid assay", "conditions": "Bos taurus", "summary_of_the_method": "(§3)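 Absorbance of ct-DNA alone or with compound at 260 nm was recorded against temperature in sodium cacodylate buffer (I = 0.05 mol dm⁻³, pH 7.0). r = [compound]/[polynucleotide]. Ligand absorbance was subtracted and curves were normalised. Tm was the transition midpoint, taken from the first-derivative maximum or by tangent method. ΔTm = Tm(complex) − Tm(free DNA), averaged over at least two runs, ±0.5 °C.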"}, "[22]": {"test_system": "Nucleic Acid", "experiment": "Binding affinity to calf thymus DNA assessed as change in melting temperature at compound to DNA molar ratio of 0.2 at pH 7 by thermal denaturation assay", "assay_type": "nucleic-acid assay", "conditions": "Bos taurus", "summary_of_the_method": "as §3"}, "[23]": {"test_system": "Nucleic Acid", "experiment": "Binding affinity to calf thymus DNA assessed as change in melting temperature at compound to DNA molar ratio of 0.3 at pH 7 by thermal denaturation assay", "assay_type": "nucleic-acid assay", "conditions": "Bos taurus", "summary_of_the_method": "as §3"}, "[24]": {"test_system": "Nucleic Acid", "experiment": "Binding affinity to calf thymus DNA assessed as binding constant at pH 7 by UV-visible spectrophotometry", "assay_type": "nucleic-acid assay", "conditions": "Bos taurus", "summary_of_the_method": "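Sonicated, filtered ct-DNA was quantified as phosphate. It was added in portions to the compound solution in sodium cacodylate buffer (I = 0.05 mol dm⁻³, pH 7.0), and absorbance changes were followed. Ks came from non-linear least-squares fitting to the Scatchard equation, with Ks recalculated for a fixed n of 0.2.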"}, "[25]": {"test_system": "Nucleic Acid", "experiment": "Binding affinity to calf thymus DNA by CD-Spectroscopy", "assay_type": "nucleic-acid assay", "conditions": "Bos taurus"}}, "note": "pIC50: −log10 of the molar value. Calls of active or inactive are those of the source. The calls are words filed in the database; no cut-off is given here."}
{"smiles": "N#Cc1cc2cc(N)ccc2n2c1nc1ccccc12", "note": "[listing 1 of 2 here]", "values": [{"measurement": "pIC50", "setting": "[1]; molt-4", "value": 5.22}, {"measurement": "Activity", "setting": "[2]", "value": 25, "unit": "%"}, {"measurement": "Activity", "setting": "[3]", "value": 62, "unit": "%"}, {"measurement": "Activity", "setting": "[4]", "value": 20, "unit": "%"}, {"measurement": "Activity", "setting": "[5]", "value": 47, "unit": "%"}, {"measurement": "Activity", "setting": "[6]", "value": 6, "unit": "%"}, {"measurement": "Activity", "setting": "[7]", "value": 18, "unit": "%"}, {"measurement": "pIC50", "setting": "[8]; hct-116", "value": 5.40}, {"measurement": "pIC50", "setting": "[9]; sw-620", "value": 5.40}, {"measurement": "solubility", "setting": "[10]", "value": "Insoluble"}, {"measurement": "pIC50", "setting": "[11]; nci-h460", "value": 5.52}, {"measurement": "Activity", "setting": "[12]", "value": 3, "unit": "%"}, {"measurement": "Activity", "setting": "[13]", "value": 28, "unit": "%"}]}
{"smiles": "O=[N+]([O-])c1ccc2c(ccc3nc4ccccc4n32)c1", "values": [{"measurement": "pIC50", "setting": "[1]; Homo sapiens, MOLT-4, 72 h", "value": 5.52}, {"measurement": "pIC50", "setting": "[14]", "value": 5.40}, {"measurement": "pIC50", "setting": "[8]; Homo sapiens, HCT-116, 72 h", "value": 5.22}, {"measurement": "pIC50", "setting": "[9]; Homo sapiens, SW-620, 72 h", "value": 5.22}, {"measurement": "pIC50", "setting": "[11]; Homo sapiens, NCI-H460, 72 h", "value": 5.10}]}
{"smiles": "CC[n+]1c(-c2ccccc2)c2cc(N)ccc2c2ccc(N)cc21", "values": [{"measurement": "Activity", "setting": "[15]", "value": "Active"}, {"measurement": "log Ks", "setting": "[16]", "value": 6}]}
{"smiles": "Cl.N#Cc1cc2cc(N)ccc2n2c1nc1ccccc12", "values": [{"measurement": "pIC50", "setting": "[1]; molt-4", "value": 5.70}, {"measurement": "Drug uptake", "setting": "[17]", "value": "Active"}, {"measurement": "Activity", "setting": "[2]", "value": 31, "unit": "%"}, {"measurement": "Activity", "setting": "[3]", "value": 55, "unit": "%"}, {"measurement": "Drug uptake", "setting": "[18]", "value": "Active"}, {"measurement": "Activity", "setting": "[4]", "value": 20, "unit": "%"}, {"measurement": "Drug uptake", "setting": "[19]", "value": "Active"}, {"measurement": "Activity", "setting": "[5]", "value": 45, "unit": "%"}, {"measurement": "Activity", "setting": "[6]", "value": 4, "unit": "%"}, {"measurement": "pIC50", "setting": "[14]", "value": 5.40}, {"measurement": "Activity", "setting": "[7]", "value": 25, "unit": "%"}, {"measurement": "pIC50", "setting": "[8]; Homo sapiens, HCT-116, 72 h", "value": 5.52}, {"measurement": "Drug uptake", "setting": "[20]", "value": "Not Active"}, {"measurement": "pIC50", "setting": "[9]; Homo sapiens, SW-620, 72 h", "value": 5.22}, {"measurement": "pIC50", "setting": "[11]; Homo sapiens, NCI-H460, 72 h", "value": 5.70}, {"measurement": "Activity", "setting": "[12]", "value": 4, "unit": "%"}, {"measurement": "Activity", "setting": "[13]", "value": 24, "unit": "%"}]}
{"smiles": "N#Cc1cc2cc(N)ccc2n2c1nc1ccccc12", "note": "[listing 2 of 2 here]", "values": [{"measurement": "ΔTm", "setting": "[21]", "value": 0.9, "unit": "°C"}, {"measurement": "ΔTm", "setting": "[22]", "value": 1.9, "unit": "°C"}, {"measurement": "ΔTm", "setting": "[23]", "value": 0.2, "unit": "°C"}, {"measurement": "log Ks", "setting": "[24]", "value": 5.1}, {"measurement": "log Ks", "setting": "[16]", "value": 5.5}, {"measurement": "Activity", "setting": "[25]", "value": "Active"}]}
{"smiles": "O=[N+]([O-])c1ccc(Cl)c(/C=C/c2nc3ccccc3[nH]2)c1", "values": [{"measurement": "pIC50", "setting": "[1]; Homo sapiens, MOLT-4, 72 h", "value": "< 4.00"}, {"measurement": "pIC50", "setting": "[14]", "value": 4.49}, {"measurement": "pIC50", "setting": "[8]; Homo sapiens, HCT-116, 72 h", "value": 5.40}, {"measurement": "pIC50", "setting": "[9]; Homo sapiens, SW-620, 72 h", "value": 4.55}, {"measurement": "pIC50", "setting": "[11]; Homo sapiens, NCI-H460, 72 h", "value": "< 4.00"}]}
